Most compounds without a hit are left out; they make up all but 5.8% or so of the library.
p47phox inh: p47phox/p22phox peptide binding inhibitors, primary screen, biochemical, uHTS, NADPH oxidase regulatory subunit; Neutrophil cytosol factor 1 (Homo sapiens), P14598; actives 0.53% (n = 220,000); inhibition, % at 24.7 µM; fluorescence polarization, 2 h;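 active = inhibition above about 30%, limit read from the data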;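 also: 0% = p47phox with labelled peptide and 100% = labelled peptide alone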
WT yeast gro inh: growth inhibition of WT strain, primary screen, mitochondrial fusion inhibitor project, WT and mutant strains, chemical genetic | mitochondrial fusion phenotypic screen | inhibition, % at 10 µM | actives 2.1% (n = 190,000); in the data active = inhibition above about 58%; tested in S. cerevisiae
RBBP9 inhibitor: human RBBP9 inhibitors, primary screen, biochemical, fluorescence polarization, FP-Rh probe, HTS; Serine hydrolase RBBP9 (Homo sapiens), O75884; recombinant RBBP9; inhibition, % at 7.94 µM; actives 0.2% (n = 220,000); AID 1515, 2009;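 active = inhibition above the campaign mean of all tested compounds plus 3 SD, cut at about 14% in these data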;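 also: plate controls were DMSO wells with RBBP9 for no effect and wells lacking RBBP9 protein for full effect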
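Test system – recombinant human RBBP9 · Input – RBBP9 2.5 µM in dispensing solution, pre-mixing · Medium – Tris buffer pH 8.0, NaCl, Pluronic · Schedule – preincubation 30 min plus labeling 45 min at 25 °C · Measured by – fluorescence polarization · Measure – % inhibition · Controls – DMSO and no-protein wells · Replicates – one well per compound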
14-3-3 Bad PPI: inhibitors of 14-3-3 zeta/Bad binding, primary screen, biochemical, TR-FRET, bovine 14-3-3 zeta; actives 0.71% (n = 220,000); TR-FRET 14-3-3zeta/Dy647-pBad peptide displacement, 1 h; inhibition, % at 21.7 µM; 14-3-3 protein zeta/delta (Bos taurus), P63103; AID 781, 2007;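 active = inhibition above about 70%, limit read from the data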;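 also: 0% = full 14-3-3 plus peptide FRET controls and 100% = background without 14-3-3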
Target sequence (P63103 whole entry, looked up): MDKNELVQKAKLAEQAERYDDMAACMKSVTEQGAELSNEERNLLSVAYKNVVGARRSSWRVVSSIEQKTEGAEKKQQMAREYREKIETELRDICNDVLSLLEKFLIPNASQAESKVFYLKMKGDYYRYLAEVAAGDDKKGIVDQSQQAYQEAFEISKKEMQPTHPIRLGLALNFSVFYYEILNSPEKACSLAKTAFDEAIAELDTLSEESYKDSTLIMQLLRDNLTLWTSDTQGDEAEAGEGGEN
Cl transport mod: KCC2 cotransporter modulators, thallium flux, primary screen, cell-based, HEK293 KCC2, FluoZin-2 fluorescence, MLSMR. Solute carrier family 12 member 5 (Homo sapiens), Q9H2X9. KCC2 cells, thallium flux FluoZin-2 fluorescence. B-score of Tl+ flux slope (higher = more flux/activation; lower = inhibition) at 10 µM. actives 2.2% (n = 190,000);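 active = thallium flux slope and its plate-corrected score both differing from the plate sample mean at a set confidence after two filtering rounds, in either direction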;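 also: slope of fluorescence scaled to starting intensity during 10 to 20 s after thallium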
ROMK primary: ROMK potassium channel modulators, primary screen, cell-based, thallium flux, MLSMR library. AID 1918, 2009. B-score at 10 µM. actives 2% (n = 130,000). ATP-sensitive inward rectifier potassium channel 1 (Homo sapiens), P48048. Tet-inducible ROMK, thallium flux fluorescence; actives lie on both sides;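 active = signal ratio slope over the read window, or its plate-corrected B-score, at least 3 SD from the plate mean, either direction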;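 also: B-score of the F/F0 ratio slope over 7 to 12 s after thallium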
Target sequence (P48048 whole entry, looked up): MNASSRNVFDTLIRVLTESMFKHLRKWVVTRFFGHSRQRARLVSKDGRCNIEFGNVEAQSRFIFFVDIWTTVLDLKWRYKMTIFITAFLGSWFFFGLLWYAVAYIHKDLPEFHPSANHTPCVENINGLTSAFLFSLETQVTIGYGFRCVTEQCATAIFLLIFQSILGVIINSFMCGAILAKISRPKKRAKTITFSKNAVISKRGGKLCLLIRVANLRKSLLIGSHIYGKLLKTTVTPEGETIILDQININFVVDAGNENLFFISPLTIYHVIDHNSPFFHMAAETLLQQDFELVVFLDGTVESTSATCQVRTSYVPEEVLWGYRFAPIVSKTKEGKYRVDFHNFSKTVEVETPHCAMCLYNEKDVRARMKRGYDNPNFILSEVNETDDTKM
* = called active by the depositor.

O=S(=O)(c1ccccc1)N1CCCCC1c1cccnc1 (stereo not given) was read as p47phox inh 43*, WT yeast gro inh 6, RBBP9 inhibitor -7 and 14-3-3 Bad PPI 9.
For O=C(Cc1ccccc1)N1CCN(Cc2cccnc2)CC1 the results were p47phox inh 1, WT yeast gro inh -3, RBBP9 inhibitor -7, 14-3-3 Bad PPI 58, Cl transport mod 1.8 and ROMK primary -0.38.
For CCNC(=S)N1CCn2cccc2C1c1cccnc1 (stereo not given) the results were p47phox inh -4, WT yeast gro inh -2, RBBP9 inhibitor 0, 14-3-3 Bad PPI -6, Cl transport mod 0.23 and ROMK primary -0.2.
`O=c1c2ccccc2nc(-c2ccccc2)n1-c1ccccc1` gave p47phox inh -4, RBBP9 inhibitor -10, 14-3-3 Bad PPI 2 and Cl transport mod 0.53.
CCCCN1C(=O)NC(=O)C2(Cc3c(nc4c(C)cccn4c3=O)N3CCc4ccccc4C32)C1=O (stereo not given) was read as p47phox inh -42, WT yeast gro inh 72*, RBBP9 inhibitor -5, 14-3-3 Bad PPI -11 and Cl transport mod 0.092.
For CCCCn1c(=O)c(C(=O)Nc2nnc(C(C)C)s2)c(O)c2ccccc21 the results were p47phox inh -11, WT yeast gro inh 69*, RBBP9 inhibitor -3, 14-3-3 Bad PPI 6, Cl transport mod -0.055 and ROMK primary 1.2.
For O=C(CNC1CCCC1)Nc1ccc(N2CCCCCC2)cc1 the results were p47phox inh -5, WT yeast gro inh -3, RBBP9 inhibitor -5, 14-3-3 Bad PPI 9, Cl transport mod 0.014 and ROMK primary 0.24.
`CCCCCCCCCOc1ccc2[nH]cc(CCN)c2c1` gave p47phox inh 92*, WT yeast gro inh 97*, RBBP9 inhibitor 1, 14-3-3 Bad PPI 9 and Cl transport mod 1.4.
For CCCCC/C=C\C/C=C\C/C=C\C/C=C\CCCC(=O)Nc1ccc(O)cc1 the results were p47phox inh -8, WT yeast gro inh 76*, RBBP9 inhibitor 1, 14-3-3 Bad PPI -1 and Cl transport mod 0.025.
CCN(CC)c1ccc(CN2CC=C(c3ccc(F)cc3)CC2)cc1 was read as p47phox inh -11, WT yeast gro inh 52, RBBP9 inhibitor -2, 14-3-3 Bad PPI 77* and Cl transport mod 0.44.
O=C1CC(N2CCC(n3c(=O)[nH]c4ccccc43)CC2)C(=O)N1c1ccc(F)cc1 (stereo not given) was read as p47phox inh -5, WT yeast gro inh -4, RBBP9 inhibitor -2, 14-3-3 Bad PPI 2, Cl transport mod 1.6 and ROMK primary 0.88.
O=C1NC(=S)N(c2ccc(F)cc2)C(=O)/C1=C\c1ccoc1 was read as p47phox inh -169, WT yeast gro inh 0, RBBP9 inhibitor -5, 14-3-3 Bad PPI 76*, Cl transport mod 0.056 and ROMK primary 0.35.
For CN1CCN(c2ccc(N)cc2Cl)CC1 the results were p47phox inh 6, WT yeast gro inh 6, RBBP9 inhibitor -1, 14-3-3 Bad PPI 1, Cl transport mod 0.58 and ROMK primary -0.54.
COc1cc(O)c(C(=O)O)c(-c2cc(O)c(O)cc2C)c1 was read as p47phox inh 6, 14-3-3 Bad PPI 3 and Cl transport mod -0.098.
CCC(=Nc1ccc(OC)cc1OC)c1c(O)n(C2CCCCC2)c(=O)[nH]c1=O was read as p47phox inh -47, WT yeast gro inh 68*, RBBP9 inhibitor 2, 14-3-3 Bad PPI 27 and ROMK primary -0.55.
For O=c1[nH]c2ccccc2n1C1CCN(CCCC(c2ccc(F)cc2)c2ccc(F)cc2)CC1 the results were p47phox inh -17, WT yeast gro inh 70*, RBBP9 inhibitor -7, 14-3-3 Bad PPI 0 and Cl transport mod -0.083.
For Clc1cccc(CN2CCCCC2c2cccnc2)c1 (stereo not given) the results were WT yeast gro inh 9, RBBP9 inhibitor 1 and ROMK primary -0.56.
CCOC(=O)COc1ccc2c(c1)c(C(C)=O)c(C)n2Cc1ccccc1 was read as p47phox inh -2, WT yeast gro inh 4, RBBP9 inhibitor -12, 14-3-3 Bad PPI 3, Cl transport mod -1.6 and ROMK primary -1.2.
CC(C)Cc1nc(N2CCNCC2)c(C#N)c2c1CCC2 was read as p47phox inh -4, RBBP9 inhibitor 9, 14-3-3 Bad PPI 2 and Cl transport mod -0.36.
`O=C(C[N+]12CCN(CC1)CC2)NCCc1ccc(Cl)cc1Cl` gave p47phox inh -7, WT yeast gro inh 16, RBBP9 inhibitor 4, 14-3-3 Bad PPI -9, Cl transport mod 0.64 and ROMK primary 0.027.
For NS(=O)(=O)c1ccc(N=Cc2c(O)n(C3CCCCC3)c(=O)n(C3CCCCC3)c2=O)cc1 the results were p47phox inh -24, WT yeast gro inh 96*, RBBP9 inhibitor 7 and 14-3-3 Bad PPI 4.
Screening CCCCn1c(O)c(/C(CC)=N/N2CCCCC2c2cccnc2)c(=O)[nH]c1=S (stereo not given) returned p47phox inh -166, WT yeast gro inh 59*, RBBP9 inhibitor -7, 14-3-3 Bad PPI 2 and Cl transport mod 0.65.
`CC1Oc2cc3c(-c4c(O)cc(O)c5c(O)c6c(cc45)OC(C)C(C)C6=O)c(O)cc(O)c3c(O)c2C(=O)C1C` (stereo not given) gave p47phox inh -12, RBBP9 inhibitor 14, 14-3-3 Bad PPI 25 and Cl transport mod 5.
For CCC(=O)Nc1ccc(N2CCN(CC)CC2)c(Cl)c1 the results were p47phox inh 4, WT yeast gro inh 70*, RBBP9 inhibitor -3, 14-3-3 Bad PPI 16 and Cl transport mod 0.74.
For O=c1c2ccccc2[se]n1-c1ccccc1 the results were p47phox inh 85*, WT yeast gro inh 97*, RBBP9 inhibitor -84, 14-3-3 Bad PPI 28 and Cl transport mod 1.1.
